Assay outcomes: PubChem BioAssay, The Scripps Research Institute Molecular Screening Center
Compounds with a hit are over-represented: about 4.6% of the library has one in this group of screens.
GPR7 antag: GPR7 receptor antagonists, primary screen, cell-based, fluorescence, single concentration; GPR7-expressing cells, fluorescence antagonist assay; inhibition, % at 4.4 µM; actives 1.1% (n = 290,000); in the data active means inhibition above about 16%, passing the limit was not always enough;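 further: cells stimulated with the agonist NPW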
TAAR1 antagonist: human TAAR1 antagonists, primary screen, Fluo-8 calcium fluorescence, CHO RD-HGA16 cells | Trace amine-associated receptor 1 (Homo sapiens), Q96RJ0 | actives 1.5% (n = 360,000) | inhibition, % at 3 µM | AID 624466, 2012 | antagonist;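 active means inhibition above a per-plate cutoff, the mean inhibition of test compounds on that plate plus 3 SD, cut at about 49% in these data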
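System: RD-HGA16 CHO cells with stable hTAAR1 and Gα16 | Probe or stimulus: EC80 β-phenethylamine stimulus | Dosing: 3 µM, single point | Times: Dye loading 75 min at 37 °C, then 30 min room temperature | Measured by: Fluo-8 calcium-sensitive fluorescence | Read-out basis: % inhibition of agonist calcium response | Replicates: n of 1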
CHO parental Ca: ATP-evoked calcium signal inhibitors, parental CHO, primary screen, counter-screen for OX1R antagonist project, cell-based, fluorescence, Fluo-8 calcium dye; parental CHO-K1, ATP-induced calcium, Fluo-8 fluorescence; inhibition, % at 5.6 µM; actives 0.63% (n = 330,000); AID 463079, 2010;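 active means inhibition above that plate's mean sample inhibition plus 3 SD, cut at about 26% in these data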
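Measured by: calcium-sensitive Fluo-8 fluorescence / Test system: CHO parental line / Controls: ATP-challenged DMSO wells low, unchallenged DMSO wells high / Measure: % inhibition / Compound: single nominal dose of 5.6 µM per compound / Replicates: single well per compound, no replicates / Reagent: ATP as calcium-mobilizing challenge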
TAAR1 agonist: human TAAR1 agonists, primary screen, Fluo-8 calcium fluorescence, CHO RD-HGA16 cells; actives 0.99% (n = 360,000); activation, % at 3 µM; AID 624467, 2012; vehicle wells 0%, saturating PEA agonist 100%;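 active means activation above the mean activation of all test compounds in the run plus 3 SD, cut at about 38% in these data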
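Assay system – CHO-derived RD-HGA16 cells with stable Gα16 and human TAAR1 · Compound dosing – one-point dosing at 3 µM (nominal) · Incubation – 17-24 h seeding, 75 min 37 °C dye, 30 min RT · Measured by – kinetic Fluo-8 calcium fluorescence · Control set – DMSO vehicle as 0%, PEA at EC100 as 100% · Repeats – single well for each compound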
OX1R antag-1: OX1R (HCRTR1) antagonists, primary screen, fluorescence, CHO/OX1R cells, Fluo-8 calcium, orexin A; Fluo-8 calcium fluorescence; inhibition, % at 5 µM; actives 0.43% (n = 330,000); AID 434989, 2010;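 active means inhibition above its plate's threshold, mean inhibition of all tested compounds on the plate plus 3 SD, cut at about 37% in these data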
Target sequence (O43613 whole entry, looked up): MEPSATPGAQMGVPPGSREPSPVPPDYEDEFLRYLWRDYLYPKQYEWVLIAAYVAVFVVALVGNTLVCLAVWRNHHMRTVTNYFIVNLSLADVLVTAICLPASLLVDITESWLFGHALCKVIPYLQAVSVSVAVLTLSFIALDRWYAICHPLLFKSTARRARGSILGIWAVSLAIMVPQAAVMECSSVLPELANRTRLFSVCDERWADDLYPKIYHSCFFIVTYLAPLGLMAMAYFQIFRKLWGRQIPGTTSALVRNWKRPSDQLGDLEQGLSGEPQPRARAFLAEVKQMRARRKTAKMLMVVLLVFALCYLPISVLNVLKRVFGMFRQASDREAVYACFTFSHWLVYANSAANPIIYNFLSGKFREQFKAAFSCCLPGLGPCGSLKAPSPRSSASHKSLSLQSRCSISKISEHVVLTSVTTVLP
OX1R antag-2: antagonists of human orexin 1 receptor (OX1R); AID 485270, 2010; actives 1.8% (n = 330,000); inhibition, % at 6.6 µM; OX1R-expressing cells, FRET antagonist read-out; in the data active means inhibition mostly above about 38%, no sharp cut-off; inactive means mostly below about 40%
nonsel antag count: nonselective antagonists in TAAR1 counter-screen cells, counter-screen for hTAAR1 antagonist project, cell-based, fluorescence, calcium; AID 651780, 2012; actives 77% (n = 2,400); shares compounds with TAAR1 antagonist; counterscreen cell line, antagonist mode; inhibition, % at 3 µM; in the data active means inhibition above about 22%;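 further: CHO-Ga16 host cells stimulated with ATP at an EC80 level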
TAAR1 ant conf: human TAAR1 antagonists, retest of hits, confirmation, cell-based, fluorescence. TAAR1-expressing cells, fluorescence antagonist read-out. actives 40% (n = 2,400). inhibition, % at 3 µM. shares compounds with TAAR1 antagonist. AID 651785, 2012; in the data active means inhibition above about 49%;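 further: CHO-Ga16 host cells challenged with agonist PEA near its EC80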
Ga16 ag counter: calcium activation in Ga16-expressing cells, counter-screen for TAAR1 antagonist project, cell-based, fluorescence; shares compounds with TAAR1 antagonist; agonist counterscreen; activation, % at 3 µM; actives 18% (n = 2,400); in the data active means activation above about 12%
TAAR1 ag counter: TAAR1 activation by candidate antagonists – cell-based, fluorescence, counter-screen for TAAR1 antagonist project; actives 2% (n = 2,400); shares compounds with TAAR1 antagonist; hTAAR1 cell line, agonist mode; activation, % at 3 µM; AID 651955, 2012; in the data active means activation above about 37%;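 further: CHO cells stably expressing TAAR1 with calcium dye readout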
Hits are given with their value; - = inactive; . = no result given.

SMILES | GPR7 antag | TAAR1 antagonist | CHO parental Ca | TAAR1 agonist | OX1R antag-1 | OX1R antag-2 | nonsel antag count | TAAR1 ant conf | Ga16 ag counter | TAAR1 ag counter
COc1cccc(OC)c1C(=O)NC(=S)N1CCN(c2ccc(C(F)(F)F)cc2[N+](=O)[O-])CC1 | - | 81 | - | - | - | - | 31 | 51 | - | -
CC(C)(C)c1ccc(C(=O)OCCNC(=O)c2c(Cl)nc3ccccn23)cc1 | - | 73 | - | - | - | - | 29 | - | - | -
O=c1c2ccccc2ncn1-c1cccc([N+](=O)[O-])c1 | . | - | - | - | - | - | . | . | . | .
C1=C(CCNCC2CCCCC2)CCCC1 | - | - | - | - | - | - | . | . | . | .
CC(S(=O)(=O)c1ccccc1)S(=O)(=O)c1ccccc1 | . | - | . | - | . | . | . | . | . | .
C=CC[C@@H](CC(=O)NCCO)C(=O)NC[C@H](OC(=O)[C@@H](CC=C)Cc1ccc(F)cc1)c1ccccc1 | . | 78 | - | - | - | - | 32 | 63 | 13 | -
COC(=O)[C@]12CCCCC=C1N(Cc1ccc(Cl)cc1Cl)C(=O)[C@H](CC(=O)NCc1cccs1)C2 | . | - | . | - | . | . | . | . | . | .
O=C(COC(=O)c1ccc(O)cc1)Nc1cc(S(=O)(=O)N2CCCCCC2)ccc1Cl | . | 61.9 | . | - | . | . | 38.1 | 52.4 | - | -
Cc1cc(C)c(OCC(=O)Nc2ccccc2N2CCCCC2)c(C)c1 | . | - | - | - | - | - | . | . | . | .
C=CCn1c(=S)[nH]c2cc(C(=O)Nc3ccc(F)cc3)ccc2c1=O | - | 62.3 | - | - | - | - | 35.2 | - | 14.8 | -
O=C(COc1ccc([N+](=O)[O-])cc1)N1CCc2ccccc2C1 | - | - | - | - | - | - | . | . | . | .
COc1ccc2c(Cl)c(C(=O)N/N=C/c3ccc4c(c3)OCO4)sc2c1 | - | - | - | - | - | - | . | . | . | .
O=C1/C(=C/c2cccs2)CCC/C1=C\c1cccs1 | - | - | - | - | - | - | . | . | . | .
CSc1nc(C)c2c(n1)N(c1ccc(F)cc1)CC2 | - | - | - | - | - | - | . | . | . | .
CCOc1ccc2nc(NC(=O)CN3CCC(n4nnc5cc(F)ccc54)CC3)sc2c1 | - | 68.0 | - | - | - | - | 23.4 | - | - | -
Brc1ccc2nc(-c3ccc(CN4CCC(c5nc6ccccc6[nH]5)CC4)cc3)c(-c3ccccc3)nc2c1 | . | 86 | . | - | . | . | 56 | 68 | 20 | 37
CC1(c2ccccc2Cl)NC(=O)N(CC(=O)Nc2ccc3c(c2)OCO3)C1=O (stereo not given) | - | - | - | - | - | - | . | . | . | .
Cc1cc(/C=N/NC(N)=S)c(C)n1-c1ccc(Br)cc1 | - | 95 | - | - | - | - | - | 92 | 12 | -
